Experimental data as given in ChEMBL document CHEMBL1156669, “Aldehyde dehydrogenase inhibitors: alpha,beta-acetylenic N-substituted aminothiolesters are reversible growth inhibitors of normal epithelial but irreversible apoptogens for cancer epithelial cells from human prostate in culture” (Eur J Med Chem, 2008).
Activity calls are given as the source filed them. The rule behind the calls is not given here.

Experiments:
DU-145 [1] = experiment: Growth inhibition of human DU145 cells administered after 3 days; type: functional, cell-based; conditions: DU-145, 72 h
Procedure, shortened: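 DU145 in RPMI 1640 with 10% FCS; 1 × 10⁵ cells per well in 24-well plates, compound added 4 h after seeding. After 3 days the adherent sheet was washed twice with PBS and harvested in 0.14 M NaOH, and protein content measured. IC50 is the mean of three experiments.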

[2] = Reversal of growth inhibition in HPEN cells assessed as increase in cell number at 10 uM on day 3 replaced with fresh medium without drug and measured after 8 days; type: cell-based; conditions: human, 192 h
Procedure, shortened: (§1)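 Cells were treated for 3 days. The medium was then aspirated, the sheet washed with PBS and fresh drug-free medium added, followed by 5 more days of culture. Growth measured on day 8 as adherent-cell protein and expressed relative to the day-3 protein content of parallel wells. Two experiments in duplicate.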

DU-145 [3] = experiment: Reversal of growth inhibition in human DU145 cells assessed as increase in cell number at 10 uM on day 3 replaced with fresh medium without drug and measured after 8 days; type: functional; procedure, shortened: as §1
DU-145 [4] = experiment: Reversal of growth inhibition in human DU145 cells assessed as increase in cell number at 10 uM after 8 days; type: functional
Procedure, shortened: (§2)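 Cells seeded in six wells and treated from 4 h after seeding. Two wells were left in the original drug-containing medium for a further 5 days. Growth measured on day 8 as protein content of adherent cells and expressed as the day 8/day 3 ratio. EtOH vehicle controls were handled identically. Two experiments in duplicate.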

[5] = biological target: T1, Aldehyde dehydrogenase 1A1 (Homo sapiens) (UniProt P00352); experiment: Inhibition of ALDH1 in human DU145 cells at 7.5 uM after 3 days; type: cell-based; conditions: DU-145
T1 sequence (whole entry): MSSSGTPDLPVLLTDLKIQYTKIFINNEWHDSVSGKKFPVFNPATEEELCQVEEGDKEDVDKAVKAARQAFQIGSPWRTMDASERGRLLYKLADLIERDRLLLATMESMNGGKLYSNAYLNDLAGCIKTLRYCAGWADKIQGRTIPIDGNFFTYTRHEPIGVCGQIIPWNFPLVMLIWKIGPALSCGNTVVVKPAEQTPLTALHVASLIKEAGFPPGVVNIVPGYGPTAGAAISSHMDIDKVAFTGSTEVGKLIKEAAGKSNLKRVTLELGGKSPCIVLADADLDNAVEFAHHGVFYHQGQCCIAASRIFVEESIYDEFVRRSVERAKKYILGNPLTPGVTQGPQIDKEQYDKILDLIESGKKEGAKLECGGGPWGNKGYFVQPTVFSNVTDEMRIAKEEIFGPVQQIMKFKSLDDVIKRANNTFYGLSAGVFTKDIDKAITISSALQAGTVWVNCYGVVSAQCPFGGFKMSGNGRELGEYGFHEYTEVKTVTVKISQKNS
Procedure, shortened: (§3)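 DU145 treated for 3 days, trypsinised, washed in PBS and lysed in 60 mM sodium phosphate pH 7 with 1% Triton X-100 and 1 mM EDTA, 30 min at 4 °C; lysate spun at 48,000g for 30 min. ALDH1: supernatant in phosphate pH 8.5, 1 mM EDTA, 100 mM KCl, 2.35 mM NAD, propanal substrate. ALDH3: 5 mM benzaldehyde, 2.5 mM NADP, 1 mM pyrazole. Two experiments in duplicate.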

[6] = Reversal of growth inhibition in HPEN cells assessed as increase in cell number at 15 uM on day 3 replaced with fresh medium without drug and measured after 8 days; type: cell-based; conditions: human, 192 h; procedure, shortened: as §1
[7] = Growth inhibition of human androgen-resistant ME cells after 3 days; type: functional; conditions: 72 h
Procedure, shortened: (§4)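 MOP (androgen-sensitive, LNCaP grown long-term in steroid-deprived medium) and ME (from regrown MOP xenografts under androgen) in RPMI 1640 with 5% charcoal-treated FCS. Seeded 1 × 10⁵ cells per well in 24-well plates, compound added at 4 h, cell count by Coulter counter after 3 days. IC50 is the mean of three experiments.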

[8] = biological target: T1, Aldehyde dehydrogenase 1A1 (Homo sapiens); experiment: Inhibition of ALDH1 in human DU145 cells at 5 uM after 3 days; type: cell-based; conditions: DU-145; procedure, shortened: as §3
[9] = biological target: T2, Aldehyde dehydrogenase, dimeric NADP-preferring (Homo sapiens) (UniProt P30838); experiment: Inhibition of ALDH3 in human DU145 cells at 7.5 uM after 3 days; type: cell-based; conditions: DU-145; procedure, shortened: as §3
T2 sequence (whole entry): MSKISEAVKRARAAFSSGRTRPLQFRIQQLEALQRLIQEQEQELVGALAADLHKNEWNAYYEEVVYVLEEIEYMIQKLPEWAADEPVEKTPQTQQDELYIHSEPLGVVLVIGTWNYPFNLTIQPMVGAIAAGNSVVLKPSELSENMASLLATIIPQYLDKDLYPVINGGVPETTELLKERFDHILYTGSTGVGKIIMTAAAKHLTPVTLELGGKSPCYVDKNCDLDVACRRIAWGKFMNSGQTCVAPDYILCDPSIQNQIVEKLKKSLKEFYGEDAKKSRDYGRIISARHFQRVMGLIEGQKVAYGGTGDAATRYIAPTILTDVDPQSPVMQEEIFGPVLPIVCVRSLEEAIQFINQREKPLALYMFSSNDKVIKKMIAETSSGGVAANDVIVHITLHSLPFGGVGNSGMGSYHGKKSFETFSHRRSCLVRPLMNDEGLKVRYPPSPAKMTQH

DU-145 [10] = experiment: Growth inhibition of human DU145 cells at 15 uM after 3 days; type: functional; conditions: DU-145, 72 h
Procedure, shortened: (§5)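 Vehicle controls received 0.5% EtOH. Cells seeded at 1 × 10⁵ per well, compound added at 4 h. Growth inhibition measured by protein content at day 3; two experiments, each in duplicate.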

DU-145 [11] = experiment: Reversal of growth inhibition in human DU145 cells assessed as increase in cell number at 15 uM on day 3 replaced with fresh medium without drug and measured after 8 days; type: functional; procedure, shortened: as §1
[12] = biological target: T1, Aldehyde dehydrogenase 1A1 (Homo sapiens); experiment: Inhibition of ALDH1 in human DU145 cells at 2.5 uM after 3 days; type: cell-based; conditions: DU-145; procedure, shortened: as §3
BaF3 = experiment: Induction of apoptosis in mouse BAF3 cells overexpressing bcl2; type: functional, cell-based
[13] = Growth inhibition of HPEN cells at 10 uM after 3 days; type: cell-based; conditions: human
Procedure, shortened: (§6)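 Cells seeded at 1 × 10⁵ per well in 24-well plates; compound added 4 h post-seeding and left for 3 days. Growth inhibition measured as protein content relative to control. HPENC values are means of three experiments in duplicate; DU145 values are means of five experiments in duplicate.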

[14] = Growth inhibition of human androgen-sensitive MOP cells after 3 days; type: functional; conditions: 72 h; procedure, shortened: as §4
DU-145 [15] = experiment: Growth inhibition of human DU145 cells at 5 uM after 3 days; type: functional; conditions: DU-145, 72 h; procedure, shortened: as §6
DU-145 [16] = experiment: Growth inhibition of human DU145 cells at 10 uM after 3 days; type: functional; conditions: DU-145, 72 h; procedure, shortened: as §6
[17] = Growth inhibition of HPEN cells administered after 3 days; type: cell-based; conditions: Homo sapiens, 72 h
Procedure, shortened: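 HPENC in PrEGM with supplement and 10% FCS; 1 × 10⁵ cells per well in 24-well plates, compound added 4 h after seeding once adhered. After 3 days, growth read as protein content. IC50 is the mean of three experiments.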

DU-145 [18] = experiment: Reversal of growth inhibition in human DU145 cells assessed as increase in cell number at 15 uM after 8 days; type: functional; procedure, shortened: as §2
MRC5 = experiment: Growth inhibition of human MRC5 cells; type: cell-based
[19] = Growth inhibition of HPEN cells at 15 uM after 3 days; type: cell-based; conditions: human; procedure, shortened: as §5
[20] = biological target: T2, Aldehyde dehydrogenase, dimeric NADP-preferring (Homo sapiens); experiment: Inhibition of ALDH3 in human DU145 cells at 5 uM after 3 days; type: cell-based; conditions: DU-145; procedure, shortened: as §3
[21] = Reversal of growth inhibition in HPEN cells assessed as increase in cell number at 15 uM after 8 days; type: cell-based; conditions: human, 192 h; procedure, shortened: as §2
[22] = Growth inhibition of HPEN cells at 2 uM after 3 days; type: cell-based; conditions: human; procedure, shortened: as §6
[23] = biological target: T2, Aldehyde dehydrogenase, dimeric NADP-preferring (Homo sapiens); experiment: Inhibition of ALDH3 in human DU145 cells at 2.5 uM after 3 days; type: cell-based; conditions: DU-145; procedure, shortened: as §3
[24] = Reversal of growth inhibition in HPEN cells assessed as increase in cell number at 10 uM after 8 days; type: cell-based; conditions: human, 192 h; procedure, shortened: as §2
[25] = biological target: T3, Aldehyde dehydrogenase 1, mitochondrial (Saccharomyces cerevisiae) (UniProt P22281); experiment: Inhibition of yeast ALDH1 at 600 uM
T3 sequence (whole entry): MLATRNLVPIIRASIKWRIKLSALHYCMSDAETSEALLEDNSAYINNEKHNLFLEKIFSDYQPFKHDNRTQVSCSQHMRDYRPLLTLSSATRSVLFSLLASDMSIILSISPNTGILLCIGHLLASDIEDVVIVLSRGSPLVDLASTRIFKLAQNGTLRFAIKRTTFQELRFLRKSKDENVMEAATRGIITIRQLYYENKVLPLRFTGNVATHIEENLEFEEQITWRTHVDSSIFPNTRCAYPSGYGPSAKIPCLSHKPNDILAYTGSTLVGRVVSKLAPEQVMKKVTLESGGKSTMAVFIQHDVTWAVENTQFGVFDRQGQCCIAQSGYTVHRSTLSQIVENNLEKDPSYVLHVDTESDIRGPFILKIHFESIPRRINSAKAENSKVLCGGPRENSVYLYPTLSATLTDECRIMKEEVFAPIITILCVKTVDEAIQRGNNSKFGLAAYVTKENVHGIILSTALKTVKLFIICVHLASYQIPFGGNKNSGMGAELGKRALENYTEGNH

[26] = Growth inhibition of HPEN cells at 5 uM after 3 days; type: cell-based; conditions: human; procedure, shortened: as §6
DU-145 [27] = experiment: Growth inhibition of human DU145 cells at 2 uM after 3 days; type: functional; conditions: DU-145, 72 h; procedure, shortened: as §6
DU-145 [28] = experiment: Induction of apoptosis in human DU145 cells assessed as apoptotic cells in flow cytometry region H3 at 10 uM after 3 days by flow cytometry
DU-145 [29] = experiment: Induction of apoptosis in human DU145 cells assessed as apoptotic cells in flow cytometry region H1 at 10 uM after 3 days by flow cytometry
DU-145 [30] = experiment: Decrease in redox potential in human DU145 cells at 10 uM after 3 days by flow cytometry; type: functional, cell-based
[31] = Growth inhibition of rat JM2 cells; type: functional, cell-based
DU-145 [32] = experiment: Increase in superoxide anion level in human DU145 cells at 10 uM after 3 days by flow cytometry; type: functional, cell-based
RH7777 = experiment: Growth inhibition of RH7777 cells; type: functional, cell-based; conditions: Rattus norvegicus

SMILES: CSC(C#CC(C)(C)N1CCOCC1)=[N+](C)C
- IC50 (DU-145 [1]): > 100 µM

SMILES: CCCN(CCC)C(C)(C)C#CC(=O)SC
- IC50 (DU-145 [1]): 12.6 µM

SMILES: CSC(=O)C#CC(C)(C)N1CCOCC1
- IC50 (DU-145 [1]): 9.3 µM
- Activity [2]: 1.6
- Activity (DU-145 [3]): 2.6
- Activity (DU-145 [4]): 3
- inhibition [5]: 32%
- Activity [6]: 2.6
- IC50 [7]: 10 µM
- inhibition [8]: 20%
- inhibition [9]: 78%
- inhibition at 15 µM (DU-145 [10]): 88%
- Activity (DU-145 [11]): 1.6
- inhibition [12]: 3%
- IC50 (BaF3): 12 µM
- inhibition at 72 h, 10 µM [13]: 11%
- IC50 [14]: 10 µM
- inhibition at 5 µM (DU-145 [15]): 8%
- inhibition at 10 µM (DU-145 [16]): 70%
- IC50 [17]: > 10 µM
- Activity (DU-145 [18]): 1.9
- IC50 (MRC5): 29 µM
- inhibition at 72 h, 15 µM [19]: 37%
- inhibition [20]: 60%
- Activity [21]: 1.4
- inhibition at 72 h, 2 µM [22]: 3%
- inhibition [23]: 40%
- Activity [24]: 0.4
- inhibition [25]: 15%
- inhibition at 72 h, 5 µM [26]: 6%
- inhibition at 2 µM (DU-145 [27]): 0%

SMILES: CSC(=O)C#CC(C)(C)N(C)C
- IC50 (DU-145 [1]): 7.2 µM
- Activity [2]: 2.8
- Activity (DU-145 [3]): 2.7
- Activity (DU-145 [4]): 2.5
- Activity (DU-145 [28]): Active
- Activity (DU-145 [29]): Active
- inhibition [5]: 78%
- IC50 [7]: 3 µM
- inhibition [8]: 40%
- inhibition [9]: 100%
- Activity (DU-145 [30]): Active
- inhibition [12]: 15%
- IC50 [31]: 10 µM
- Activity (DU-145 [32]): Active
- inhibition at 72 h, 10 µM [13]: 60%
- IC50 (RH7777): 10 µM
- IC50 [14]: 3 µM
- inhibition at 5 µM (DU-145 [15]): 34%
- inhibition at 10 µM (DU-145 [16]): 78%
- IC50 [17]: 9.7 µM
- IC50 (MRC5): 8 µM
- inhibition [20]: 62%
- inhibition at 72 h, 2 µM [22]: 6%
- inhibition [23]: 40%
- Activity [24]: 0.9
- inhibition at 72 h, 5 µM [26]: 23%
- inhibition at 2 µM (DU-145 [27]): 6%

SMILES: CSC(=O)C#CC(C)(C)N(C)Cc1ccccc1
- IC50 (DU-145 [1]): 1.4 µM
- IC50 [17]: 1.9 µM

SMILES: CSC(=O)C#CC(C)(C)N(C)c1ccccc1
- IC50 (DU-145 [1]): 12.5 µM

SMILES: CSC(=O)C#CC(C)(C)N1CCSCC1
- IC50 (DU-145 [1]): 54 µM

SMILES: CSC(=O)C#CC(C)(C)N1Cc2ccccc2C1
- IC50 (DU-145 [1]): 6.2 µM
